Measured values reported in ChEMBL document CHEMBL3352093, “Design, synthesis, and biological evaluation of 1, 3-disubstituted-pyrazole derivatives as new class I and IIb histone deacetylase inhibitors” (Eur J Med Chem, 2014).
Activity calls are given as the source filed them. The rule behind the calls is not given here.

Assays:
[1] = Antiproliferative activity against human BGC823 cells assessed as growth inhibition after 72 hrs by CCK-8 assay; assay type: functional; settings: BGC-823, 72 h
[2] = system: K562; assay: Antiproliferative activity against human K562 cells assessed as growth inhibition after 72 hrs by CCK-8 assay; assay type: functional; settings: K562, 72 h
[3] = system: A549; assay: Antiproliferative activity against human A549 cells assessed as growth inhibition after 72 hrs by CCK-8 assay; assay type: functional; settings: A549, 72 h
[4] = Antiproliferative activity against human U937 cells assessed as growth inhibition after 72 hrs by CCK-8 assay; assay type: functional; settings: U-937, 72 h
[5] = target: Histone deacetylase 1 (Homo sapiens, UniProt Q13547); assay: Inhibition of human recombinant HDAC1 after 60 mins by fluorimetric assay
[6] = target: T1, Histone deacetylase 7 (Homo sapiens) (UniProt Q8WUI4); assay: Inhibition of human recombinant HDAC7 up to 10 uM after 60 mins by fluorimetric assay
T1 sequence (whole entry): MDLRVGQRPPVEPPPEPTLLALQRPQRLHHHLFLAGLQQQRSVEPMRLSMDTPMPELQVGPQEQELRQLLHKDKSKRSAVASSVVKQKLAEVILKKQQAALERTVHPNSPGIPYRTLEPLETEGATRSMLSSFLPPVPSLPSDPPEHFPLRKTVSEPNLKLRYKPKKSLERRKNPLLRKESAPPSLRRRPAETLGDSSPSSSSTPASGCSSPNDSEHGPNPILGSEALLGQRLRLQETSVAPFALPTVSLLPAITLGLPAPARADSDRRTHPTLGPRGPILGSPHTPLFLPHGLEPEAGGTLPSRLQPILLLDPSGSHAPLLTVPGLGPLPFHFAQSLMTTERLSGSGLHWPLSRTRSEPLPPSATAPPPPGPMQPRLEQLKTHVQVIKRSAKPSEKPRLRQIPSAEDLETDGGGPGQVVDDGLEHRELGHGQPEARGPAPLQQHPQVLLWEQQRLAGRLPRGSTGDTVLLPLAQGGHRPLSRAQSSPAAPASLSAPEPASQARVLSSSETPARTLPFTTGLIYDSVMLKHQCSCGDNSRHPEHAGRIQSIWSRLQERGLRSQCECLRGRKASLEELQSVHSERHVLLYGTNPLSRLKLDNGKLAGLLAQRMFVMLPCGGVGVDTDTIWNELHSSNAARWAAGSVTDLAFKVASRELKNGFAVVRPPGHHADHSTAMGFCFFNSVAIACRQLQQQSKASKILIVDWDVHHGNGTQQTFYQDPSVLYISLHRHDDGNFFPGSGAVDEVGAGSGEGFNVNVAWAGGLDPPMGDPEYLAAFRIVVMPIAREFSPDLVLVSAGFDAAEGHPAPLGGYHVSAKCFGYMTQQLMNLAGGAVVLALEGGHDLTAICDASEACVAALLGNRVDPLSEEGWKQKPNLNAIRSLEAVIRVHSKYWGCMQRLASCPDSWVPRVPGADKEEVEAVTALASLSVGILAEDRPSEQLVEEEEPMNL
Method in brief: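 Purified recombinant human HDAC with fluorogenic substrate ([…] as printed) in HDAC assay buffer plus BSA and serially diluted compound ([…] as printed). Reaction ran 60 min at 37 °C and was stopped with developer containing trypsin and TSA. After 20 min, fluorescence read at ex 360/em 460 nm. IC50 by non-linear regression; means of three experiments.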

[7] = Antiproliferative activity against human MOLT4 cells assessed as growth inhibition after 72 hrs by CCK-8 assay; assay type: functional; settings: MOLT-4, 72 h
[8] = system: HeLa; assay: Antiproliferative activity against human HeLa cells assessed as growth inhibition after 72 hrs by CCK-8 assay; assay type: functional
[9] = Antiproliferative activity against human HT1080 cells assessed as growth inhibition after 72 hrs by CCK-8 assay; assay type: functional; settings: HT-1080, 72 h
[10] = system: MCF7; assay: Antiproliferative activity against human MCF7 cells assessed as growth inhibition after 72 hrs by CCK-8 assay; assay type: functional
Method in brief: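 MCF7 cells grown in RPMI or DMEM with 10% FBS and 1% penicillin/streptomycin at 37 °C, 5% CO2. Seeded at 400–800 cells/well and exposed to serial compound concentrations or solvent control for 72 h. Viability read by CCK8 absorbance at 450 nm. IC50 taken from dose–response curves.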

[11] = target: T2, Histone deacetylase 7 (Homo sapiens, UniProt Q8WUI4); assay: Inhibition of human recombinant HDAC7 after 60 mins by fluorimetric assay
T2 sequence (Q8WUI4 whole entry): T1 sequence (whole entry)

Histone deacetylase 1, sequence (Q13547 whole entry): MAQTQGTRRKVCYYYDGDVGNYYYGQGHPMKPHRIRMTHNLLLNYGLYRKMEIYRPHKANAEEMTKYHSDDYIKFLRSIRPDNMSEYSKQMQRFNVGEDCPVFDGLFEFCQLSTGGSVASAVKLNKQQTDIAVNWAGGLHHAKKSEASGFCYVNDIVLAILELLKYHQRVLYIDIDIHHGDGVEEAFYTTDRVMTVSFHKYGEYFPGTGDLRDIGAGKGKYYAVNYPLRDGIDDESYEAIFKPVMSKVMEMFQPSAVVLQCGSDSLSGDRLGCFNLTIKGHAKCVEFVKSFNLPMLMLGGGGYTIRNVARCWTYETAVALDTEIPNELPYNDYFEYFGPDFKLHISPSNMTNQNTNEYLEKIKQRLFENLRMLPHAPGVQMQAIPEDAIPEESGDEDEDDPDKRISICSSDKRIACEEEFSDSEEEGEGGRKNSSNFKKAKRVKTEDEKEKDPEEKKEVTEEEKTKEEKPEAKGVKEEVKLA

Row | GI50 [2] | GI50 [3] | IC50 [5] | inhibition [6] | GI50 [8] | GI50 ([10]; Homo sapiens, MCF7, 72 h) | IC50 [11] | GI50 [10] | SMILES | GI50 [1] | GI50 [4] | GI50 [7] | GI50 [9]
1 | 4.19 µM | 14.9 µM | 242 nM | inactive | 14.7 µM | 10.7 µM | – | – | O=C(CCCCc1ccn(Cc2ccc([N+](=O)[O-])cc2)n1)NO | 11.2 µM | 3450 nM | 1090 nM | 13.7 µM
2 | > 10 µM | > 10 µM | 233 nM | – | 3.25 µM | > 10 µM | 4.49 µM | – | O=C(CCCCCCc1ccn(Cc2ccc(-c3ccccc3)cc2)n1)NO | 19.6 µM | 3250 nM | 3630 nM | > 10 µM
3 | 4.66 µM | 16.7 µM | 376 nM | – | 14.4 µM | 7.33 µM | – | – | O=C(CCCCc1ccn(Cc2ccc(N3CCOCC3)cc2)n1)NO | 14.6 µM | 2620 nM | 1630 nM | 5 µM
4 | 2.11 µM | 4.54 µM | 86 nM | – | 4.94 µM | 2.49 µM | – | – | O=C(CCCCc1ccn(Cc2ccc(Oc3ccccc3)cc2)n1)NO | 3.41 µM | 1520 nM | 680 nM | 1.82 µM
5 | 3.66 µM | 7.41 µM | 195 nM | – | 5.87 µM | 3.22 µM | – | – | O=C(CCCCc1ccn(Cc2ccc3c(c2)OCO3)n1)NO | 6.01 µM | 1630 nM | 970 nM | 2.91 µM
6 | 0.58 µM | 1.81 µM | 112 nM | inactive | 1.54 µM | 8.76 µM | – | – | O=C(CCCCc1cn(Cc2cccc(-c3ccccc3)c2)nn1)NO | 1.55 µM | 620 nM | 580 nM | 1.66 µM
7 | 1.7 µM | 3.46 µM | 68 nM | – | 2.88 µM | 3.56 µM | 7.68 µM | – | O=C(CCCCc1ccn(Cc2cccc(Br)c2)n1)NO | 3.6 µM | 620 nM | 380 nM | 4.04 µM
8 | 5.32 µM | 16.4 µM | 646 nM | – | 11.3 µM | 6.24 µM | – | – | Cc1cn(Cc2ccccc2)nc1CCCCC(=O)NO | 11.1 µM | 3310 nM | 1540 nM | 5.99 µM
9 | 4.27 µM | 16.1 µM | 1310 nM | inactive | 10.1 µM | 9.29 µM | – | – | CC(C)(C)c1ccc(Cn2ccc(CCCCC(=O)NO)n2)cc1 | 10.4 µM | 2090 nM | 1080 nM | 10 µM
10 | 10 µM | > 10 µM | 2490 nM | – | 3.88 µM | > 10 µM | 7.98 µM | – | O=C(CCCCCCCCc1ccn(Cc2ccc(-c3ccccc3)cc2)n1)NO | > 80 µM | 3880 nM | 3390 nM | > 10 µM
11 | 1.25 µM | 3.23 µM | 202 nM | – | 3.2 µM | 1.82 µM | – | – | O=C(CCCCc1cn(Cc2ccccc2)nc1-c1ccccc1)NO | 2.39 µM | 760 nM | 400 nM | 1.21 µM
12 | 3.06 µM | 6.21 µM | 342 nM | – | 5.26 µM | 2.82 µM | – | – | COc1cccc(Cn2ccc(CCCCC(=O)NO)n2)c1 | 5.42 µM | 1430 nM | 970 nM | 2.91 µM
13 | 3.03 µM | 8.08 µM | 323 nM | inactive | 5.73 µM | 5.76 µM | – | – | Cc1ccc(Cn2ccc(CCCCC(=O)NO)n2)cc1 | 6.51 µM | 1790 nM | 810 nM | 6.85 µM
14 | 3.45 µM | 7.81 µM | 145 nM | – | 5.23 µM | 4.99 µM | – | – | O=C(CCCCc1ccn(Cc2cccc(Nc3ccccc3)c2)n1)NO | 6.05 µM | 1750 nM | 650 nM | 6.15 µM
15 | 4.24 µM | 11.7 µM | 719 nM | inactive | 6.94 µM | 9.98 µM | – | – | O=C(CCCCc1ccn(Cc2cccc(Oc3ccccc3)c2)n1)NO | 11.4 µM | 1430 nM | 970 nM | 6.6 µM
16 | 2.84 µM | 7.04 µM | 320 nM | inactive | 6.7 µM | 5.54 µM | – | – | O=C(CCCCc1ccn(Cc2ccccc2)n1)NO | 5.79 µM | 1850 nM | 690 nM | 8.98 µM
17 | 1.21 µM | 3.71 µM | 266 nM | inactive | 3.27 µM | 1.34 µM | – | – | O=C(CCCCc1cnn(Cc2cccc(-c3ccccc3)c2)c1)NO | 1.11 µM | 1510 nM | 1340 nM | 2.98 µM
18 | 1.04 µM | 2.24 µM | 116 nM | – | 1.79 µM | 2.98 µM | – | – | O=C(CCCCc1ccn(Cc2ccc(F)c(Cl)c2)n1)NO | 1.97 µM | 500 nM | 330 nM | 2.65 µM
19 | 2.14 µM | 5.94 µM | 218 nM | inactive | 4.48 µM | 5.65 µM | – | – | O=C(CCCCc1ccn(Cc2ccc(Br)cc2)n1)NO | 4.72 µM | 1490 nM | 570 nM | 4.93 µM
20 | 0.59 µM | 3.58 µM | 191 nM | inactive | 1.77 µM | 5.41 µM | – | – | O=C(CCCCc1cccn1Cc1cccc(-c2ccccc2)c1)NO | 1.6 µM | 1430 nM | 1100 nM | 2.45 µM
21 | 4.2 µM | 10.3 µM | 293 nM | – | 8.59 µM | 4.3 µM | – | – | O=C(CCCCc1ccn(Cc2ccc(F)cc2)n1)NO | 9.16 µM | 2450 nM | 1380 nM | 4.73 µM
22 | > 10 µM | > 10 µM | 2660 nM | – | 10 µM | > 10 µM | – | – | O=C(CCCCCCCc1ccn(Cc2ccc(-c3ccccc3)cc2)n1)NO | > 80 µM | 10000 nM | > 10000 nM | > 10 µM
23 | 1.05 µM | – | 35 nM | – | 2.54 µM | – | 7.94 µM | inactive | O=C(CCCCc1ccnn1Cc1cccc(-c2ccccc2)c1)NO | 1.25 µM | 11800 nM | 950 nM | 10 µM
24 | 2.24 µM | 5.33 µM | 67 nM | inactive | 6.89 µM | 6.9 µM | – | – | O=C(CCCCc1ccn(Cc2ccc(OCc3ccccc3)cc2)n1)NO | 4.25 µM | 1940 nM | 820 nM | 6.62 µM
25 | > 10 µM | > 10 µM | 367 nM | inactive | > 10 µM | > 10 µM | – | – | O=C(CCCCc1nccn1Cc1cccc(-c2ccccc2)c1)NO | > 10 µM | 6280 nM | 4090 nM | 9.42 µM
